Assay outcomes: PubChem, Sanford-Burnham Center for Chemical Genomics
A selection: hits, their analogues and other compounds. The true share with any hit is near 0.77%.
mIAP activ: increases mouse intestinal alkaline phosphatase activity. actives 0.24% (n = 330,000). muIAP, CDP-Star luminescence, 30 min; hits give high values; 1 = vehicle-only enzyme signal, 0 = enzyme-free wells. activation factor at 10 µM;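 active = activation factor of at least 2 at 20 µM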
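Assay system: mouse IAP enzyme; reagent: chemiluminescent substrate CDP-Star; dosing: test compounds delivered from DMSO solution; schedule: 30 min at room temperature; measured by: luminescence from enzymatic CDP-Star hydrolysis; controls: DMSO-only wells and no-enzyme negative control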
mIAP inh: mouse IAP inhibition | purified mouse IAP, CDP-Star luminescence, 30 min | inhibition, % at 10 µM | AID 2806 | actives 0.2% (n = 330,000);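 active = inhibition of at least 40% at 10 µM in the primary screen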;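 also: plate controls were DMSO with enzyme for no effect and no enzyme wells for full effect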
hIAP activ: human IAP activation; P09923; purified human IAP, CDP-Star luminescence, 30 min; hits give high values; 1 = vehicle-only enzyme, 0 = enzyme-free background; activation factor at 10 µM; actives 0.16% (n = 330,000); AID 2524;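 active = activation factor of the enzyme at least 2-fold when tested at 20 µM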
Target sequence (P09923 whole entry, looked up): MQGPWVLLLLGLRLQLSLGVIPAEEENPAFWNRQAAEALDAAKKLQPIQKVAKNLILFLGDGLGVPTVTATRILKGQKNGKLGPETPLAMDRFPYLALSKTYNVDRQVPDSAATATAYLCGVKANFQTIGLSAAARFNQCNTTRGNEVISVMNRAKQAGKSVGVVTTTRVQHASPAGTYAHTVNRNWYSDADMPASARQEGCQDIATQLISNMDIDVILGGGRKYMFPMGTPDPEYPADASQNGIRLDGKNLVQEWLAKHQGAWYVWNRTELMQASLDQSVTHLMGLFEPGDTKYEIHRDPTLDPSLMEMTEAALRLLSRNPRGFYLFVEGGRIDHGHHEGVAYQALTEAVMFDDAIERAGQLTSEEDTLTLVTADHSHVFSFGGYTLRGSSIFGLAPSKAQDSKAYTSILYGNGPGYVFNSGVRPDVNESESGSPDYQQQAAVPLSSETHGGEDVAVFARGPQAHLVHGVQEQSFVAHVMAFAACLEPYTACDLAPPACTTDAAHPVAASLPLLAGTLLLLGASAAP
bIAP act: increases bovine intestinal alkaline phosphatase activity; actives 0.17% (n = 200,000); purified bovine IAP, CDP-star luminescence, 30 min; hits give high values; fold of DMSO-control signal, blank-subtracted; activation factor at 20 µM;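 active = activation factor of 2 or more at 20 µM, a signal rise over negative controls twice the positive control's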
bIAP inh: blocks bovine intestinal alkaline phosphatase activity; AID 1019; inhibition, % at 20 µM; 190,000 tested, under 10 active; purified bovine IAP, CDP-star luminescence, 30 min;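 active = over 50% inhibition of intestinal alkaline phosphatase at 20 µM in the single-dose screen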
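Assay system – bovine IAP enzyme · Quantity – bovine IAP at 1/65,000,000 final dilution · Detection – CDP-star luminescence signal · Times – 30 min reaction at room temperature · Also added – CDP-star substrate at 30 µM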
hIAP inh: human IAP inhibition; P09923; purified IAP, CDP-Star luminescence, 30 min; inhibition, % at 10 µM; actives 0.12% (n = 330,000);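 active = inhibition reaching a set limit with compound at 10 µM in the primary screen, cut at about 35% in these data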;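 also: plate controls were DMSO wells with enzyme for no effect and no-enzyme buffer wells for full effect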
An asterisk follows results filed as active; i = inactive; . = no result shown.

SMILES | mIAP activ | mIAP inh | hIAP activ | bIAP act | bIAP inh | hIAP inh
CC(C(=O)Nc1ncn[nH]1)N1C(=O)c2ccccc2C1=O (centres undefined) | 1 | -3 | 1.3 | 1.1 | -12 | -26
CC(=O)OCCCN1c2ccccc2Nc2nnc(-c3ccccc3)cc21 | 3.5* | -250 | 1 | 28* | i | -2
COC(=O)c1ccc2c(c1)C(C)(C)C(/C=C/c1ccc(O)cc1)=[N+]2C | 0.89 | 12 | 0.5 | 0.2 | . | 50*
Cc1ccc(NC(=O)c2ccc(OCc3c(C)noc3C)cc2)cc1C | 1.2 | -20 | 0.89 | . | . | 11
CCc1ccc(/C=C2/C(=O)N(C)C(=S)N2CC(=O)OC)s1 | 0.96 | 4 | 1.1 | 0.9 | 10 | -10
COc1ccc(C2Nc3ccccc3C(=O)N2O)cc1OC (centres undefined) | 0.96 | 4 | 1 | 1 | -3 | 0
O=C1NC(=S)S/C1=C\c1coc2ccc(O)cc2c1=O | 0.54 | 46* | 0.87 | . | . | 13
CCn1ncc(/C=N\NC(=O)c2ccc3c(c2)c(C)c(C)n3Cc2ccccc2)c1C | 3.4* | -240 | 0.9 | 4.5* | -347 | 10
CCO[C@@H]1OC(C(N)=O)=C[C@H](C2CCCCC2)[C@H]1CCCO | 0.55 | 45* | 1.1 | . | . | -9
NC1=NC(c2ccc(Br)cc2)n2c(nc3ccccc32)N1 (centres undefined) | 1.1 | -7 | 0.97 | 1.9 | -94 | 3
CCOC(=O)C(CC)Sc1nc2c(c(=O)[nH]c(=O)n2C)n1CCc1ccccc1 (centres undefined) | 0.82 | 18 | 1.2 | 2.8* | -183 | -16
S=C(NCc1ccccc1)Nc1ccc(Oc2ccccc2)cc1 | 3.8* | -277 | 1.1 | . | . | -12
Cc1cc(C)cc(NC(=O)C(=O)NCCCN2CCCC2=O)c1 | 1 | 0 | 1 | . | . | -2
CCCCNC(=S)Nc1ccc(C(F)(F)F)cc1 | 2.2* | -121 | 1.1 | 1.3 | -29 | -10
CCN(CC)c1nc(OCCNC(=O)Nc2ccccc2)nc(N(CC)CC)n1 | 2.5* | -148 | 1.1 | 1.4 | -42 | -11
Cc1ccc(C)n1-c1ccc(C(=O)NN)s1 | 1.1 | -13 | 1.2 | 2.1* | -110 | -21
O=C(Cn1cnc2scc(-c3ccc(Br)cc3)c2c1=O)N1CCOCC1 | 1 | -1 | 0.99 | 1.1 | -6 | 1
Cc1cccc(C2=NN(c3ccccc3)[C@H](CO)[C@H]2c2ccc(Cl)cc2)c1 | 2* | -101 | . | . | . | .
COc1cc(/C=C2/SC(=Nc3ccc(O)cc3)NC2=O)cc(OC)c1O | 0.88 | 12 | 0.81 | 0.9 | 12 | 19
O=C(Nc1ccc(F)c(Cl)c1)Nc1ccc(Cl)cn1 | 1 | -5 | 0.99 | 1.1 | -8 | 1
S=C(NCCC(c1ccccc1)c1ccccc1)Nc1ccccc1Cl | 6* | -499 | 0.94 | 1.7 | -66 | 6
CCOc1ccc(S(=O)(=O)N2CCN(S(=O)(=O)c3ccc(C)c(C)c3)CC2)cc1 | 0.97 | 3 | 0.94 | . | . | 6
CC(C)(C)NC(=O)C(c1ccc(F)cc1)N(CCc1ccccc1)C(=O)c1ccn[nH]1 (centres undefined) | 1.1 | -6 | 1.9 | 2* | -100 | -85
COc1ccc(C(=O)Nc2nc3ccccc3[nH]2)cc1OC | 0.96 | 4 | 0.97 | 2.2* | -122 | 3
O=C(O)c1cc(S(=O)(=O)N2CCN(C(=O)c3ccco3)CC2)c(Cl)cc1Cl | 0.97 | 3 | 0.95 | . | . | 5
SMILES | mIAP activ | mIAP inh | hIAP activ | bIAP act | bIAP inh | hIAP inh
C=C(C)c1cccc(C(C)(C)NC(=O)NCCCn2ccnc2)c1 | 1.3 | -33 | 1.1 | 2.3* | -127 | -5
O=S(=O)(c1ccc(F)c(F)c1)N1CCC2(CC1)OCCO2 | 1 | -2 | 0.91 | . | . | 9
N#Cc1ccc(NC(=O)Nc2ccc(Oc3ccc(NC(=O)Nc4ccc(C#N)cc4)cc3)cc2)cc1 | 2.4* | -144 | 1.1 | . | . | -12
CCOc1ccc(N(CC(=O)Nc2ccc(C)c(C)c2)S(=O)(=O)c2c(C)noc2C)cc1 | 2.1* | -108 | 1 | 0.9 | 8 | -4
CC1=NN(C(=O)c2ccc(C)cc2)C(O)(C(F)(F)OC(F)(F)F)C1 (centres undefined) | 0.92 | 8 | 0.88 | 1 | 1 | 12
CCCN1C=CC(=CC=C(C#N)C#N)C=C1 | 0.7 | 30 | 0.89 | . | . | 11
Cc1ccc(OCCNS(=O)(=O)c2ccc(N3CCCC3=O)cc2)cc1C | 0.93 | 8 | 1.1 | 1 | -2 | -8
Oc1ccc(/C=N/NC(=S)Nc2cccnc2)cc1O | 0.21 | 79* | 0.72 | 1.2 | -18 | 28
O=C(NC(Nc1ccc(F)cc1)(C(F)(F)F)C(F)(F)F)c1cccnc1 | 1 | -5 | 1 | 2* | -96 | -5
COc1ccc(OC)c(S(=O)(=O)N2CCCc3ccccc32)c1 | 1.1 | -8 | 1 | 1 | 0 | -4
COc1cccc(-c2nn(-c3ccccc3)cc2C(=O)OCC(=O)Nc2ncc(Cl)cc2Cl)c1 | 0.89 | 11 | 0.87 | 2* | -97 | 13
Cc1cc(C)c(NC(=S)NC(NC(=O)c2ccccc2)C(Cl)(Cl)Cl)c(C)c1 (centres undefined) | 2.5* | -152 | 0.99 | 0.9 | 8 | 1
O=C(Nc1ccc(Cl)c(Cl)c1)Nc1cc(C(=O)NC2CC2)ccc1Cl | 2.2* | -116 | 1.1 | 1 | 3 | -15
COc1ccc(-n2ncc3c(=O)n(CC(=O)NC(C)C)cnc32)cc1 | 0.99 | 1 | 1.2 | . | . | -16
CCCCOc1ccc(C(=O)NNC(=S)NC(=O)CC)cc1 | . | . | . | 0.9 | 6 | .
O=C(Nc1ccc([N+](=O)[O-])cc1Cl)c1cc(Cl)ccc1O | 0.97 | 2 | 1 | . | . | 0
COc1cccc(C2CN(c3ccc(F)cc3F)N=C2c2cccs2)c1OC (centres undefined) | 2* | -104 | 1 | 0.9 | 10 | -3
COc1ccccc1CC(Cc1nc2ccccc2[nH]1)c1nc2ccccc2[nH]1 (centres undefined) | 1.5 | -49 | 1.6 | 3.6* | -259 | -63
Cc1ccc(NC(=O)N2CCCC2C(=O)NCC2CCCCC2)cc1 (centres undefined) | 1 | -2 | 1.1 | . | . | -6
CC(=O)Nc1ccc(NC(=O)C(C)OC(=O)CCc2c[nH]c3ccccc23)cc1 (centres undefined) | 1 | 0 | 0.98 | . | . | 2
COc1ccc(OCC(=O)N2CCN(C(=O)COc3ccc(Br)cc3)CC2)cc1 | 0.26 | 74* | 0.89 | 1 | 5 | 11
Cc1ccc(NC(=S)NC2CCCCC2)cc1S(=O)(=O)N(C)C | 2.4* | -136 | 1.4 | 1.2 | -23 | -35
CCN(CC)c1ccc(/C=N/NC(=O)OC(C)(C)C)cc1 | 1.1 | -6 | 0.97 | . | . | 3
Cc1cccc(C)c1-n1nnnc1SCC(=O)N1CCNC1=O | 0.99 | 1 | 1.1 | . | . | -13
